An excerpt weighted towards active compounds, which were near 4% of everything screened.
C2C12 statin – suppressors of simvastatin-induced myotoxicity in C2C12 myotubes. 0.78% of 330,000 active. ATP luminescence, 48 h; scaled: DMSO 0, geranylgeraniol control 100. rescue of ATP level, % at 7.49 µM;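 active = mean ATP rescue above about 67%, or every replicate alone reaching that limit, limit read from the data, passing the limit was not always enough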;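 also: myotubes were challenged with 10 µM simvastatin during compound exposure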
E-selectin induc – E-selectin induction on HUVECs | P16581 | HUVEC E-selectin immunofluorescence imaging; normalized: neutral wells 0, TNF-alpha wells 100 | activation, % at 7.58 µM | 0.37% of 260,000 active | AID 686992;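 active = mean E-selectin-positive cell signal at least 10% of the positive control, reached in at least 60% of replicates, without over 20% cell loss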
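Test system – human umbilical vein endothelial cells (HUVEC), E-selectin induction · Input – 3,000 HUVEC seeded per well · Buffer or medium – EGM-2, gelatin · Compound dosing – single-point compound dose · Detection – immunofluorescence imaging · Measure – percent E-selectin-positive cells · Controls – TNF-alpha high, DMSO low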
SIRT5 inh – sirtuin-5 (human) deacylase inhibition | Q9NXA8 | Purified SirT5, succinyl-peptide AMC, trypsin-coupled fluorescence | inhibition, % at 15 µM | 1.1% of 330,000 active | AID 652115; in the data active = inhibition above about 15%
Target sequence (Q9NXA8 whole entry, looked up): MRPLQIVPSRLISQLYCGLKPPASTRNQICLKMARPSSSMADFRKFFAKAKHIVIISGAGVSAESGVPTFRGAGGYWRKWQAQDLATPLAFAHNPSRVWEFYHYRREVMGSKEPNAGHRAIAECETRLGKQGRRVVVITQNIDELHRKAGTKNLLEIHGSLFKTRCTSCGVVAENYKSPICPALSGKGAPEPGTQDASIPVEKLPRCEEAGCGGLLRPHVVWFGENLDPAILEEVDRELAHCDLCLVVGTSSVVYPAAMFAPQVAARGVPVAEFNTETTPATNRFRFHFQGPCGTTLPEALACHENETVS
rRNA inh HTS – selective bacterial rRNA inhibition in E. coli | GFP signal change (wild-type ribosome), % (test concentration not listed) | AID 720706 | 1.6% of 350,000 active | E. coli WT GFP vs humanized-ribosome RFP mutants, fluorescence, 24 h; hits give low values; DMSO median 0, no signal -100;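 active = significant combined selectivity score with lowered wild-type GFP, culture density cut under 30%, mutant RFP and density less affected; inactive = any of these conditions unmet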
FGF22 binding – shifts melting point of recombinant human FGF22; Q9HCT0; recombinant FGF22 thermal shift, SYPRO orange fluorescence; percent of sucrose octasulfate shift, DMSO zero; activity (Tm shift, normalised), % at 9.99 µM; 1.5% of 340,000 active; AID 651658;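 active = mean Tm shift, scaled 0 neutral to 100 positive control, at about 1.3% or above, every replicate too, limit read from the data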
Target sequence (Q9HCT0 whole entry, looked up): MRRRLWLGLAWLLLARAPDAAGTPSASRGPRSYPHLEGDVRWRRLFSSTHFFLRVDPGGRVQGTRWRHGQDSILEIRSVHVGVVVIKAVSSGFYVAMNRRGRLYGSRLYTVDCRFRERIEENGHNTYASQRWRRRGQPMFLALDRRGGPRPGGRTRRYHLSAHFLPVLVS
FN deposit inh – fibronectin deposition inhibition. inhibition, % at 12.6 µM. 0.086% of 350,000 active. AH1F fibroblasts, Alexa488-fibronectin deposition fluorescence, overnight;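 active = mean inhibition across replicates of 30% or more, regardless of how many single replicates reach that level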;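 also: positive control wells lacked labelled fibronectin entirely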
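Material: AH1F fibroblast monolayer depositing Alexa488-labelled fibronectin into matrix | Input: 10000 AH1F cells/well | Medium: DMEM plus 2% serum, read in PBS | Reagent: Alexa488-fibronectin, 24 nM final in well | Compound dosing: One dose per compound, pinned | Schedule: 1 h adhesion, overnight exposure | Measured by: Fluorescence at 485 nm excitation, 525 nm emission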
Active calls of the source: *; · = no result shown.

SMILES | C2C12 statin | E-selectin induc | SIRT5 inh | rRNA inh HTS | FGF22 binding | FN deposit inh
NNC(=O)c1cc2cc(OC(F)(F)F)ccc2[nH]1 | 3.7 | 11.4 | 1.9 | -25.2 | -0.4 | -15.7
O=C(CSc1nc(-c2ccccc2)nc2ccc(F)cc12)Nc1cccc(C(=O)O)c1 | -8.8 | 0.5 | 5.8 | -1.2 | 40.5 | -5.2
O=C(COC(=O)c1ccc(S(=O)(=O)Nc2ccccc2)cc1)NCCC1=CCCCC1 | · | · | -3.9 | -39.6 | 43.6* | -0.5
CCOc1cc(CNCC(C)C)cc(Cl)c1OCc1ccccc1 | · | · | -5.3 | -53.2 | 43.8* | -9.6
CN1CCN(C(=O)C[C@H]2CC[C@@H]3[C@H](COC[C@H](O)CN3C(=O)c3ccc(F)cc3)O2)CC1 | -0.3 | 0.1 | -1.3 | -1.4 | 0.3 | -2.3
COc1ccc(S(=O)(=O)Nc2cccc3c2O[C@H](CN(C)C(=O)Nc2c(C)noc2C)[C@@H](C)CN([C@@H](C)CO)C3=O)cc1 | -6.6 | 31.8* | -0.3 | 5.4 | 0.1 | ·
CCCNC(=O)N1CC2(CN(C(=O)Nc3cccc(F)c3)C2)c2c(n(C)c3cc(OC)ccc23)[C@H]1CO | · | 0.5 | 4.1 | -2.7 | -0.2 | ·
COc1ccc(S(=O)(=O)Nc2ccc3c(c2)C(=O)N([C@@H](C)CO)C[C@@H](C)[C@@H](CN(C)S(=O)(=O)c2ccc(Cl)cc2)OCCCC[C@H](C)O3)cc1 | · | 0.0 | 20.7* | -2.8 | · | 3.6
CCSc1nnc(-c2cc(Br)ccc2N=Cc2c(C)[nH]n(-c3ccccc3)c2=O)c(=O)[nH]1 | · | · | 3.0 | -1.3 | 0.1 | 8.1
Cc1noc(C)c1NC(=O)Nc1ccc2c(c1)CC(=O)N([C@@H](C)CO)C[C@@H](C)[C@@H](CN(C)S(=O)(=O)c1c(C)noc1C)O2 | -11.8 | 0.1 | 4.9 | 4.3 | -0.1 | -8.9
C[C@@H]1CN([C@H](C)CO)C(=O)Cc2cc(NC(=O)Cc3cn(C)c4ccccc34)ccc2O[C@@H]1CN(C)Cc1ccc2c(c1)OCO2 | 85.8* | · | 2.6 | -1.8 | -0.4 | ·
COc1cccc(S(=O)(=O)N(C)C[C@H]2OCc3ccccc3-c3c(n(C)c4ccccc34)C(=O)N([C@@H](C)CO)C[C@H]2C)c1 | 69.0* | -0.1 | 9.8 | -0.3 | -0.3 | -7.2
Cc1cc(NC(=O)Cn2ccsc2=N)c([N+](=O)[O-])cc1C | · | · | 1.7 | 2.0 | 43.1* | -16.3
O=C(CN1CCCCCC1)N1c2ccccc2C=Cc2ccccc21 | -7.6 | · | -1.0 | 16.1 | · | -2.8
O=C(c1cnccn1)N1CC(=O)N2[C@@H](CO)[C@H](c3ccc(C#CC4CC4)cc3)[C@@H]2C1 | · | 0.1 | 23.1* | 2.5 | · | -8.0
COc1ccc(CN(C)C[C@@H]2Oc3c(NC(=O)c4ccc(-c5nccs5)cc4)cccc3C(=O)N([C@H](C)CO)C[C@H]2C)cc1 | 42.9 | · | 4.6 | -8.7 | -0.1 | ·
CCOc1ccc(C2C([N+](=O)[O-])=C(C)N(C)C(=O)N2C)cc1OC (stereo not given) | · | · | · | 20.0 | 43.0* | ·
COc1ccc(C#Cc2ccc([C@H]3[C@H](CO)N4C(=O)CN(C(=O)c5cccnc5)C[C@@H]34)cc2)cc1 | · | -0.2 | 36.9* | 4.9 | · | ·
COc1cccc(S(=O)(=O)N2C[C@H](O)COC[C@H]3O[C@H](CC(=O)Nc4ccccc4)CC[C@@H]32)c1 | 5.5 | 0.0 | 11.5 | 0.0 | -0.1 | 8.9
Cc1ccc(C(=O)Nc2sc3c(c2C(=O)O)CCCC3)o1 | · | 0.2 | 5.3 | -25.4* | 0.0 | ·
C[C@@H]1CN([C@@H](C)CO)C(=O)c2cc(NC(=O)CCC(F)(F)F)ccc2O[C@@H]1CN(C)S(=O)(=O)c1ccc(Cl)cc1 | -5.8 | 0.5 | -1.0 | -0.2 | 0.0 | ·
O=C(COc1ncnc2ccccc12)c1ccc2c(c1)OCCO2 | 72.2* | · | · | · | · | ·
COc1ccc(Cl)cc1NC(=O)CN(C)CC(=O)Nc1cccc(S(=O)(=O)N2CCCC2)c1 | -13.9 | · | 1.1 | -5.0 | -0.3 | -2.1
Cc1onc(-c2ccccc2)c1C(=O)c1c[nH]c(C(=O)NCc2ccccn2)c1 | -0.5 | 0.0 | 19.1* | 2.5 | -0.4 | -8.4
C[C@@H]1CCCCO[C@@H](CN(C)Cc2ccc(Cl)c(Cl)c2)[C@H](C)CN([C@@H](C)CO)C(=O)c2cc(NS(=O)(=O)c3ccccc3)ccc2O1 | · | 0.6 | 2.0 | -1.1 | 1.0 | ·
O=C(CC1NCCNC1=O)Nc1ccccc1 (stereo not given) | · | · | -2.5 | 9.3 | 0.2 | -14.4
CCN(CC)CCC#CC(O)(c1ccccc1)C1CCCCC1 (stereo not given) | · | · | 0.0 | -10.7 | 0.2 | ·
